Experiment [1] has as its target T1, Pancreatic triacylglycerol lipase (Sus scrofa) (UniProt P00591).
T1 sequence (whole entry): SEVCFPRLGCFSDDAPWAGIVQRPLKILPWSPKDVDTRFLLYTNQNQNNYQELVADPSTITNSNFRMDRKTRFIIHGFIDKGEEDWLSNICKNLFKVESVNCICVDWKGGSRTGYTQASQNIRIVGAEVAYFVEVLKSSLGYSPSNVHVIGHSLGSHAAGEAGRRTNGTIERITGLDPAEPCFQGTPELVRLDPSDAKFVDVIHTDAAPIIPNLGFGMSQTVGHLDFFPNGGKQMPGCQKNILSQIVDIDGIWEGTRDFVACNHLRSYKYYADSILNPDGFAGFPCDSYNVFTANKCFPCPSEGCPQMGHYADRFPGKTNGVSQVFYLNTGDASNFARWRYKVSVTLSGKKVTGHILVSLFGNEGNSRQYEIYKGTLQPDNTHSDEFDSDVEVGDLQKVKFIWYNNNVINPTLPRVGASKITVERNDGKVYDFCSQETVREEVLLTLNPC
Particulars: dose 4.9 mg/ml, time 30-90 min.

The target in experiment [2] is T2, Gastric triacylglycerol lipase (Canis lupus familiaris) (UniProt P80035).
T2 sequence (whole entry): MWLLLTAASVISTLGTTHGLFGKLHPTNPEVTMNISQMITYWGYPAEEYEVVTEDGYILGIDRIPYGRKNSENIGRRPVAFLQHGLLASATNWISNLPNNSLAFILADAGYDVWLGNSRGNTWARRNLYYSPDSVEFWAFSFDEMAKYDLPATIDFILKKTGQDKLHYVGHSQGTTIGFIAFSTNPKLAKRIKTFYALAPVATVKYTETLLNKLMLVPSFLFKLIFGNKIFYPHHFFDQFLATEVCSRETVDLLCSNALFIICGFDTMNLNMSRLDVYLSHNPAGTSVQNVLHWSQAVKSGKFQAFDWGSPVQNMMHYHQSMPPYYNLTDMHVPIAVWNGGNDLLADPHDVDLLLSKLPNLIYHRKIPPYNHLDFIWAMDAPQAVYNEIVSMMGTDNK
In words: Inhibition of recombinant dog gastric lipase assessed as lipolysis level at 4.9 mg/ml under gastric phase at pH 5.5 using liquid test meal measured up to 30 mins (reference value: 22.3 +/- 1.4 %). Particulars: time min <=30. The arrangement: scale not given: the % may be the effect or the level left. The method, boiled down:
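In vitro two-phase digestion at 37 °C, 1,000 rpm: 15 mL liquid or solid test meal (506 mg TAG) was premixed with 7.262 µmol inhibitor in DMSO (DMSO-only control). Gastric phase: DGL 17 µg/mL final, pH 5.5. Duodenal phase from 30 min: pancreatic extract plus bovine bile added (PPL 250 µg/mL, bile salts 4.0 mM), pH 6.25. Lipids in samples were quantified by TLC-FID; LL% is (MAG+FFA) relative to 3×initial TAG; n = 3.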

In experiment [3] the target is T1, Pancreatic triacylglycerol lipase (Sus scrofa). Particulars: dose 4.9 mg/ml, time 30-90 min. The source holds these as a separate data set.
The species named for experiment [4] is Homo sapiens. In words: Inhibition of human pancreatic carboxylesterase preincubated for 30 mins at 25 degreeC. In a few lines:
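hCEH (1 mg/mL in 10 mM MES pH 6.5, 150 mM NaCl) pre-incubated 30 min at 25 °C with inhibitor from DMSO stock at various molar excesses, no substrate. Residual activity by pH-stat on tributyrin emulsion at 37 °C in 1 mM Tris-HCl pH 8.0, 100 mM NaCl, 5 mM CaCl2, 1 mM NaTDC. Relative to DMSO-only control; at least triplicate.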

For experiment [5], the target named is T2, Gastric triacylglycerol lipase (Canis lupus familiaris). As to the kind of experiment: Inhibition of recombinant dog gastric lipase assessed as lipolysis level at 4.1 mg/ml under gastric phase at pH 5.5 using solid test meal measured up to 30 mins (reference value: 13 +/- 1.2 %). The arrangement: scale not given: the % may be the effect or the level left. Particulars: time min <=30. The method, boiled down: (§1)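 Gastric phase: 15 mL liquid or solid test meal (506 mg TAG) premixed with 734 µL of 4.1 mg/mL DMSO stock (2.94 mg, 7.262 µmol), then DGL to 17 µg/mL final, pH 5.5, 37 °C, stirred. Samples at 1, 15, 29 min; residual DGL activity by pH-stat; lipolysis level from TLC-FID of lipid extracts. DMSO-only controls; n = 3.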

For experiment [6] the target is unchanged. In words: Inhibition of recombinant dog gastric lipase assessed as residual activity at 4.1 mg/ml under gastric phase at pH 5.5 using solid test meal measured up to 30 mins relative to control. Particulars: time min <=30. In a few lines: as §1
Experiment [7] concerns the target T1, Pancreatic triacylglycerol lipase (Sus scrofa). In words: Inhibition of porcine pancreatic lipase at 4.1 mg/ml under duodenal phase at pH 6.5 using solid test meal measured after 30 to 90 mins relative to control. Particulars: time 30-90 min.
The target is the same in experiment [8]. In words: Inhibition of porcine pancreatic lipase assessed as lipolysis level at 4.1 mg/ml under duodenal phase at pH 6.5 using liquid test meal measured at 45 mins (reference value: 58 +/- 3.1 %). The arrangement: scale not given: the % may be the effect or the level left.
Experiment [9] deals with T2, Gastric triacylglycerol lipase (Canis lupus familiaris). In words: Inhibition of recombinant dog gastric lipase preincubated for 1 hr at 25 degreeC relative to orlistat.
Experiment [10] concerns the target T1, Pancreatic triacylglycerol lipase (Sus scrofa). As to the kind of experiment: Inhibition of porcine pancreatic lipase at 4.1 mg/ml under duodenal phase at pH 6.5 using liquid test meal measured after 30 to 90 mins relative to control. Particulars: time 30-90 min.

Two molecules from ChEMBL document CHEMBL4715754, “Slowing down fat digestion and absorption by an oxadiazolone inhibitor targeting selectively gastric lipolysis” (2016) can be followed below.

In general, inhibition refers to the percentage by which the read-out fell short of the control.

The structures appear in SMILES notation.

As for `CCCCCCCCCCC[C@@H](C[C@@H]1OC(=O)[C@H]1CCCCCC)OC(=O)[C@@H](CC(C)C)NC=O`, the results for the inhibition in experiment [1] and in experiment [3] were 86.6% and 100%, respectively. Also, the Activity in experiment [2] came to 0%.
Take `O=c1oc(OCCOCc2ccccc2)nn1-c1cccc(Oc2ccccc2)c1`: the XI50 in experiment [4] was 1.42 molar excess. For the same molecule, the values for the Activity in experiment [5], in [6] and in [8] were 3.1%, 2.8% and 48.1%, respectively. Further, the inhibition in [7] came to 5.1%; in experiment [10] it was 5.6%. Further, in [9], the fold change (FC) is 11.2.
